Bioassay records deposited in PubChem by several laboratories.
HIF activator = HIF pathway transcriptional activation. U2OS HRE-luciferase reporter, luminescence; normalized: DMSO 0%, desferrioxamine 100%. AID 1910. 300,000 compounds, 0.32% hits. activation, % at 7.5 µM (by protocol);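 active = mean activation of at least 10% of the iron chelator positive control signal, with at least half of replicates also reaching 10%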
GAA850 FXN act = frataxin GAA850 promoter activation; HEK293 lucGAA850 FXN promoter luciferase reporter, 24 h; percent of 10 µM SAHA response; AID 540364; 360,000 compounds, 0.56% hits; activation, % at 6 µM;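 active = activation above the average of all compounds screened plus 3 SD, cutoff fixed separately per campaign, cut at about 7.5% in these data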;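 note: 0% = DMSO wells and 100% = 10 µM SAHA wells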
ABHD5 PLIN5 PPI = ABHD5-PLIN5 protein interaction inhibition; Q00G26+Q8WTS1; Split G. princeps luciferase complementation, luminescence, 4 h; inhibition, % at 4 µM; 360,000 compounds, 0.78% hits; AID 602281;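 active = inhibition above the mean inhibition across every tested compound plus 3 SD, cut at about 22% in these data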;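 note: 0% = DMSO only wells and the 100% control is not disclosed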
Target sequence (Q00G26 whole entry, looked up): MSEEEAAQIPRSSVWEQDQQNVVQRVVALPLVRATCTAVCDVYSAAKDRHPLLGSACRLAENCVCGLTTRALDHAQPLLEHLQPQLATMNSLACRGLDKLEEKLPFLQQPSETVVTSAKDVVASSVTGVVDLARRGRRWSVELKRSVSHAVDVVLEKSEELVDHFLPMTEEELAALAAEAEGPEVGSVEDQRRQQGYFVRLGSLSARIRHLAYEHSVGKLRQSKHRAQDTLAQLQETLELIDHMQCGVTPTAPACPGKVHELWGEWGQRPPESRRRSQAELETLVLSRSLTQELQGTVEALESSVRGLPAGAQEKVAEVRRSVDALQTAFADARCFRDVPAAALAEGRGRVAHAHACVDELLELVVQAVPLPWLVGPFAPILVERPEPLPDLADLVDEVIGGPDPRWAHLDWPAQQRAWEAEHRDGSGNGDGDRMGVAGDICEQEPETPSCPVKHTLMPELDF
Target sequence (Q8WTS1 whole entry, looked up): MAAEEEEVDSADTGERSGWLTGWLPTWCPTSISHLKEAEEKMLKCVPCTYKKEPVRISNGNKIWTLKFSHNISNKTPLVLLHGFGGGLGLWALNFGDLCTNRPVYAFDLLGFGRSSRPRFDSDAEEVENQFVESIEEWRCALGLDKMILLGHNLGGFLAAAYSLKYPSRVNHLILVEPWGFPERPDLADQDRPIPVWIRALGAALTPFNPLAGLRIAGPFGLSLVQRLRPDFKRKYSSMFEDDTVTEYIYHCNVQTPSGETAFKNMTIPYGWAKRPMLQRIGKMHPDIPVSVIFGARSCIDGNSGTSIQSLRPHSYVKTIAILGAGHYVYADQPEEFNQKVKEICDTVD
Rad51 HR inh = Rad51 (human) homologous recombination inhibition. hRad51 DNA strand exchange, fluorescence dequenching. inhibition, % at 10 µM. 200,000 compounds, 0.085% hits. AID 1385;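 active = inhibition above 40% at the single screening dose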;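 note: 0% = DMSO control wells and 100% = blanks with heterologous ssDNA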
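Test system: preformed human Rad51 ssDNA filaments. Compound dosing: single dose, 10 µM final compound. Incubation: filaments 15 min 37 °C, then compound 30 min. Technique: FRET fluorescence dequenching, excitation 485 nm, emission 520 nm. Read-out basis: percent inhibition from fluorescence, normalised to plate control and blank means. Benchmarks: plate controls and plate blanks.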
TAG inh = reduces triacylglycerol accumulation in H9c2 cells; inhibition, % at 12.5 µM; AID 651582; Nile Red lipid (TAG) fluorescence; cells loaded with 200 µM oleic acid; 230,000 compounds, 0.66% hits;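 active = pattern-corrected inhibition of lipid staining of at least 50% with the nuclear-stain viability signal not falling by more than 50%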;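 note: 0% = DMSO wells and 100% = triacsin C control wells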
Hsp70 activator = Hsp70 transcriptional activation, primary screen. HeLa Hsp70 promoter luciferase reporter, luminescence; scaled: vehicle 0, proteasome-inhibitor control 100%. activation, % at 10 µM. 200,000 compounds, 0.04% hits;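 active = activation above the mean across all tested compounds plus 3 SD, cutoff set per campaign, cut at about 5.5% in these data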;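 note: 100% = MG132 at 30 µM as the positive control and 0% = DMSO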
GAA30 counter = GAA30 FXN promoter activation counter-screen; shares compounds with GAA850 FXN act; HEK293 lucGAA30 FXN promoter luciferase, 24 h; DMSO = 0%, 5 µM ipriflavone = 100%; activation, % at 6 µM; 1,900 compounds, 66% hits;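 active = mean activation above the mean of solvent-only control wells plus 3 SD, cut at about 22% in these data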;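 note: counterscreen of GAA850 promoter hits where activity marks nonselective or luminescence artifacts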
FXN GAA850 conf = confirmation of GAA850 frataxin (FXN) promoter activators | shares compounds with GAA850 FXN act | HEK293 lucGAA850 FXN promoter luciferase reporter, 24 h; 100% = activation by SAHA | activation, % at 6 µM | 1,900 compounds, 86% hits | AID 588351;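 active = mean activation above a set limit taken from the primary screen, cut at about 8% in these data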;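 note: 0% = DMSO wells and 100% = 10 µM SAHA wells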
ABHD5-PLIN5 conf = confirmation of human ABHD5-PLIN5 interaction inhibitors; 2,200 compounds, 67% hits; shares compounds with ABHD5 PLIN5 PPI; inhibition, % at 4 µM; biochemical ABHD5-PLIN5 interaction, luminescence; in the data active = inhibition above about 23%;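 note: 0% = DMSO vehicle wells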
HNF4 split-luc = counter-screen for ABHD5-PLIN5 inhibitors: HNF4 split-luciferase; shares compounds with ABHD5 PLIN5 PPI; HNF4 dimerization, luminescence, biochemical; inhibition, % at 4 µM; 2,200 compounds, 77% hits; AID 651674;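 active = mean inhibition across replicate wells exceeding the computed hit threshold, cut at about 13% in these data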;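 note: light from luciferase halves that rejoin when HNF4 fusion proteins dimerize; 0% = DMSO only wells and the 100% control is not given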
* hit, by the source's call; . = no result given; ! = not confirmed by another sample. A selection: hits, their analogues and other compounds. The true share with any hit is near 1.9%.

SMILES	HIF activator	GAA850 FXN act	ABHD5 PLIN5 PPI	Rad51 HR inh	TAG inh	Hsp70 activator	GAA30 counter	FXN GAA850 conf	ABHD5-PLIN5 conf	HNF4 split-luc
O=C(Cc1ccccc1)Nc1cccc(N2C(=O)C=CC2=O)c1	-4	9.0*	29*	.	.	0	3	7	47*	107*
CCOc1ccccc1C(=O)NC(C)CCc1ccccc1 (stereo unspecified)	0	2	-5	.	-60	.	.	.	.	.
O=[N+]([O-])c1ccc(Sc2ccncn2)c([N+](=O)[O-])c1	.	71*	29*	.	14	.	-20	97*	41*	41*
CN(C(=O)CN1CCN(c2cc(-c3ccc(-c4ccccc4)cc3)ncn2)CC1)c1ccccc1	.	0	5	.	-19	.	.	.	.	.
Cc1ccc(/C=C2/NC(=O)N(Cc3ccccc3F)C2=O)o1	0	2	40*	-5	.	0	.	.	17	81*
O=S1(=O)CC(N2CCN(CC3CC3)CC2)CN1C1CCCCC1 (stereo unspecified)	.	.	-5	.	.	.	.	.	.	.
Cc1ccc(S(=O)(=O)N2CCC(=O)N(CCOC(=O)NCc3ccccc3)CC2)cc1	.	.	.	9	.	0	.	.	.	.
O=S(=O)(c1ccccc1)c1ccc(NCc2ccco2)cc1	0	-1	-2	8	.	0	.	.	.	.
O=C(NCc1ccccc1)c1cc(-c2ccco2)on1	1	4	2	0	.	0	.	.	.	.
O=[N+]([O-])c1ccc(S(=O)(=O)c2cccc(C(F)(F)F)c2)nc1	3	14*	52*	.	93	.	-113	-34	88*	113*
COc1ccc(C(NC(=O)C2CCN(CCc3ccccc3)CC2)c2ccccn2)cc1 (stereo unspecified)	.	0	-2	.	14	.	.	.	.	.
O=C(c1ccc(Br)cc1)C(CN1CCOCC1)c1ccccc1 (stereo unspecified)	-6	2	29*	.	.	.	.	.	52*	94*
O=C(NCc1cccc(F)c1)c1cccc2c1C(=O)c1ccc(N3CCOCC3)cc1S2(=O)=O	.	1	25*	.	-8	.	.	.	-1	16*
O=C(NCCc1ccccc1)c1cc(-c2ccco2)on1	23*	13*	7	-2	.	3	153*	54*	.	.
COc1cccc(C(=O)/C=C/Nc2cc(C)ccc2O)c1	1	11*	-1	-1	.	0	47*	33*	.	.
C=C(C)C1CC=C(C)/C(=N\NC(=O)CCC(=O)Nc2ccc(C)c(C)c2)C1 (stereo unspecified)	0	0	1	17	-26	.	.	.	.	.
N#C/C(=C\c1ccc(N2CCOCC2)o1)c1ccccc1	.	12*	76*	-3	.	1	139*	45*	37*	101*
CNc1cncc(-c2ccc(C)cc2)n1	.	5	1	.	-2	.	.	.	.	.
Cc1ccnc2nc(C(=O)Nc3ccc(S(=O)(=O)N4CCCC4)cc3)nn12	0	1	-4	-14	2	.	.	.	.	.
COc1ccc(CC(N)c2csc(NC(=O)NCCc3ccccc3)n2)cc1 (stereo unspecified)	.	1	7	.	36	.	.	.	.	.
CCN(C(=O)COC(=O)/C(=C/c1ccccc1)n1nnnc1C)C1CCCCC1	-3	-5	34*	.	7	.	.	.	52*	36*
O=C(Nc1ccc2c(c1)OCO2)c1ccc(Br)s1	1	20*	-9	-5	.	0	108*	38*	.	.
